Measurements published in ChEMBL document CHEMBL5724801, “EUbOPEN Chemogenomics Library - Multiplex” (2024).
Values joined by “and” are separate entries in the source; they are usually repeats but may differ in a detail not shown here. Identical values can stand only once.

Columns and labels:
HEK-293T = assay: Multiplex assay against HEK293T; assay type: toxicity, cell-based; conditions: human
Method in brief: (§1)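 Tubulin, mitochondrial-mass and membrane-permeability phenotypes are per cents of healthy-nucleus cells. Cells were gated by CellPathfinder machine learning into Hoechst high-intensity objects or normal cells, normal cells into healthy, pyknosed or fragmented nuclei, and pyknosed cells into mitotic or apoptotic. Before that, live cells stained at seeding with Hoechst33342, BioTracker Green Microtubule Cytoskeleton Dye, MitoTracker Red and Annexin V Alexa Fluor 680 were imaged on a CQ1 microscope at 37°C and 5% CO2 after compound addition.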

U2OS = assay: Multiplex assay against U2OS; assay type: toxicity, cell-based; conditions: human; method in brief: as §1
[1] = 24 h, 10 µM, compound concentration 10 uM
[2] = 48 h, 1 µM, compound concentration 1 uM
[3] = 48 h, 10 µM, compound concentration 10 uM
[4] = 12 h, 1 µM, compound concentration 1 uM
[5] = 12 h, 10 µM, compound concentration 10 uM
[6] = 24 h, 1 µM, compound concentration 1 uM

Br.CS(=O)(=O)Nc1c(O)ccc2c1CCCC2C1=NCCN1 (configuration not stated)
Population Apoptotic (%) (HEK-293T; [1]): 30% and 34%
Population Fragmented Nuclei (%) (HEK-293T; [1]): 11%
Population Healthy Nuclei (%) (HEK-293T; [1]): 75% and 77%
Population Hoechst High Intensity Objects (%) (HEK-293T; [1]): 6% and 11%
Population Membrane Permeable-Phenotype (%) (HEK-293T; [1]): 0%
Population Mitochondria Different-Phenotype (%) (HEK-293T; [1]): 40% and 46%
Population Mitotic Cells (%) (HEK-293T; [1]): 69% and 65%
Population Normal (%) (HEK-293T; [1]): 93% and 88%
Population Pyknosed Nuclei (%) (HEK-293T; [1]): 12% and 10%
Population Tubulin-Different-Phenotype (%) (HEK-293T; [1]): 23% and 21%
Total Cell Count (HEK-293T; [1]): 451 and 377
Population Apoptotic (%) (HEK-293T; [2]): 12% and 29%
Population Fragmented Nuclei (%) (HEK-293T; [2]): 14% and 11%
Population Healthy Nuclei (%) (HEK-293T; [2]): 78%
Population Hoechst High Intensity Objects (%) (HEK-293T; [2]): 4% and 6%
Population Membrane Permeable-Phenotype (%) (HEK-293T; [2]): 0%
Population Mitochondria Different-Phenotype (%) (HEK-293T; [2]): 20% and 22%
Population Mitotic Cells (%) (HEK-293T; [2]): 87% and 70%
Population Normal (%) (HEK-293T; [2]): 95% and 93%
Population Pyknosed Nuclei (%) (HEK-293T; [2]): 7% and 9%
Population Tubulin-Different-Phenotype (%) (HEK-293T; [2]): 14% and 12%
Total Cell Count (HEK-293T; [2]): 859 and 532
Population Apoptotic (%) (HEK-293T; [3]): 34% and 48%
Population Fragmented Nuclei (%) (HEK-293T; [3]): 16% and 14%
Population Healthy Nuclei (%) (HEK-293T; [3]): 76% and 79%
Population Hoechst High Intensity Objects (%) (HEK-293T; [3]): 4%
Population Membrane Permeable-Phenotype (%) (HEK-293T; [3]): 1% and 0%
Population Mitochondria Different-Phenotype (%) (HEK-293T; [3]): 22% and 27%
Population Mitotic Cells (%) (HEK-293T; [3]): 65% and 51%
Population Normal (%) (HEK-293T; [3]): 95%
Population Pyknosed Nuclei (%) (HEK-293T; [3]): 6% and 5%
Population Tubulin-Different-Phenotype (%) (HEK-293T; [3]): 12% and 11%
Total Cell Count (HEK-293T; [3]): 671 and 584
Population Apoptotic (%) (U2OS; [4]): 63% and 80%
Population Fragmented Nuclei (%) (U2OS; [4]): 20% and 13%
Population Healthy Nuclei (%) (U2OS; [4]): 75% and 82%
Population Hoechst High Intensity Objects (%) (U2OS; [4]): 2% and 0%
Population Membrane Permeable-Phenotype (%) (U2OS; [4]): 3% and 5%
Population Mitochondria Different-Phenotype (%) (U2OS; [4]): 2% and 1%
Population Mitotic Cells (%) (U2OS; [4]): 36% and 20%
Population Normal (%) (U2OS; [4]): 97% and 100%
Population Pyknosed Nuclei (%) (U2OS; [4]): 3%
Population Tubulin-Different-Phenotype (%) (U2OS; [4]): 2% and 1%
Total Cell Count (U2OS; [4]): 288 and 151
Population Apoptotic (%) (U2OS; [5]): 69% and 100%
Population Fragmented Nuclei (%) (U2OS; [5]): 36% and 22%
Population Healthy Nuclei (%) (U2OS; [5]): 57% and 75%
Population Hoechst High Intensity Objects (%) (U2OS; [5]): 1% and 0%
Population Membrane Permeable-Phenotype (%) (U2OS; [5]): 8% and 6%
Population Mitochondria Different-Phenotype (%) (U2OS; [5]): 0% and 6%
Population Normal (%) (U2OS; [5]): 98% and 100%
Population Pyknosed Nuclei (%) (U2OS; [5]): 6% and 2%
Population Tubulin-Different-Phenotype (%) (U2OS; [5]): 1%
Total Cell Count (U2OS; [5]): 215 and 84
Population Apoptotic (%) (U2OS; [6]): 76% and 92%
Population Fragmented Nuclei (%) (U2OS; [6]): 18% and 14%
Population Healthy Nuclei (%) (U2OS; [6]): 73% and 78%
Population Hoechst High Intensity Objects (%) (U2OS; [6]): 2% and 1%
Population Membrane Permeable-Phenotype (%) (U2OS; [6]): 3% and 7%
Population Mitochondria Different-Phenotype (%) (U2OS; [6]): 2%
Population Normal (%) (U2OS; [6]): 97% and 98%
Population Pyknosed Nuclei (%) (U2OS; [6]): 7%
Population Tubulin-Different-Phenotype (%) (U2OS; [6]): 2% and 4%
Total Cell Count (U2OS; [6]): 341 and 185
Population Apoptotic (%) (U2OS; [1]): 86% and 100%
Population Fragmented Nuclei (%) (U2OS; [1]): 31% and 16%
Population Healthy Nuclei (%) (U2OS; [1]): 62% and 80%
Population Hoechst High Intensity Objects (%) (U2OS; [1]): 2% and 0%
Population Membrane Permeable-Phenotype (%) (U2OS; [1]): 5% and 3%
Population Mitochondria Different-Phenotype (%) (U2OS; [1]): 1% and 4%
Population Mitotic Cells (%) (U2OS; [1]): 13% and 0%
Population Normal (%) (U2OS; [1]): 97% and 100%
Population Pyknosed Nuclei (%) (U2OS; [1]): 6% and 2%
Population Tubulin-Different-Phenotype (%) (U2OS; [1]): 2% and 3%
Total Cell Count (U2OS; [1]): 240 and 103
Population Apoptotic (%) (U2OS; [2]): 74% and 81%
Population Fragmented Nuclei (%) (U2OS; [2]): 14% and 13%
Population Healthy Nuclei (%) (U2OS; [2]): 78% and 76%
Population Hoechst High Intensity Objects (%) (U2OS; [2]): 1%
Population Membrane Permeable-Phenotype (%) (U2OS; [2]): 2% and 5%
Population Mitochondria Different-Phenotype (%) (U2OS; [2]): 2%
Population Mitotic Cells (%) (U2OS; [2]): 25% and 18%
Population Normal (%) (U2OS; [2]): 98%
Population Pyknosed Nuclei (%) (U2OS; [2]): 6% and 10%
Population Tubulin-Different-Phenotype (%) (U2OS; [2]): 2% and 1%
Total Cell Count (U2OS; [2]): 484 and 253
Population Apoptotic (%) (U2OS; [3]): 90% and 100%
Population Fragmented Nuclei (%) (U2OS; [3]): 23% and 17%
Population Healthy Nuclei (%) (U2OS; [3]): 70% and 74%
Population Hoechst High Intensity Objects (%) (U2OS; [3]): 1% and 0%
Population Membrane Permeable-Phenotype (%) (U2OS; [3]): 5% and 3%
Population Mitochondria Different-Phenotype (%) (U2OS; [3]): 1% and 6%
Population Mitotic Cells (%) (U2OS; [3]): 10% and 0%
Population Normal (%) (U2OS; [3]): 98% and 100%
Population Pyknosed Nuclei (%) (U2OS; [3]): 6% and 7%
Population Tubulin-Different-Phenotype (%) (U2OS; [3]): 2%
Total Cell Count (U2OS; [3]): 333 and 152
